# Screening results (PubChem BioAssay)
# KCNK9 inh-1: KCNK9 potassium channel inhibitors, primary screen, HEK293 cells, thallium flux | Potassium channel subfamily K member 9 (Homo sapiens), Q9NPC2 | FluxOR thallium flux fluorescence; active compounds read low | B-score at 10 µM | actives 1.2% (n = 310,000) | AID 488922, 2010;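 active = ratio B-score over 3 SD below the library mean, with starting fluorescence within 5 SD of its mean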;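 also: negative B-score means less thallium flux so channel inhibition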
# KCNK3 block: human KCNK3 channel inhibitors, primary screen, CHO cells, FluxOR thallium flux, B-score | Potassium channel subfamily K member 3 (Homo sapiens), O14649 | FluxOR fluorescence; active compounds read low | B-score at 10 µM | actives 0.84% (n = 340,000);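 active = B-score under library mean minus 4 SD, starting fluorescence ratio at most library mean plus 5 SD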;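 also: more negative B-score means stronger inhibition of thallium flux through KCNK3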
# Target sequence (O14649 whole entry, looked up): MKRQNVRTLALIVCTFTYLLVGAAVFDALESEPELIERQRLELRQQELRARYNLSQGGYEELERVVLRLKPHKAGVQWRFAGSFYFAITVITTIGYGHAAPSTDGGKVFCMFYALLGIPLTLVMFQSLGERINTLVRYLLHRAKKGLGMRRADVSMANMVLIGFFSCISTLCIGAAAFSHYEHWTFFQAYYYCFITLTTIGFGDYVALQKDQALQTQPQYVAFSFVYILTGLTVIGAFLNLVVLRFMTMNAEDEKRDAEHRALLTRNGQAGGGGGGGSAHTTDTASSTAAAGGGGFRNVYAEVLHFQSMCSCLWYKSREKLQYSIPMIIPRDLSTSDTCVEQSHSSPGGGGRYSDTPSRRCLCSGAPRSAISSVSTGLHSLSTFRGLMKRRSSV
# KCNQ1 act: potentiators or activators of KCNQ1 channel, primary screen, cell-based, thallium flux, high-throughput | Potassium voltage-gated channel subfamily KQT member 1 (Homo sapiens), P51787 | CHO-K1 KCNQ1, thallium flux FluxOR fluorescence; active compounds read high | AID 2648, 2010 | B-score at 10 µM | actives 0.35% (n = 310,000);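 active = fluorescence ratio B-score, a plate-corrected score, at least three library SD, with initial intensity B-score within 5 SD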
#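 assay system = KCNQ1-transfected CHO-K1 cells | medium = assay buffer with matched DMSO | probe or stimulus = depolarizing K+/Tl+ stimulus, K2SO4 and Tl2SO4 each 12.5 mM in 5x stock | dosing = single dose | incubation = dye 90 min, compound 20 min, room temperature | detection = kinetic FluxOR fluorescence, 10 s baseline plus 110 s post-stimulus | evaluation = ratio B score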
# KCNQ1 inh: inhibitors of human KCNQ1 channel, primary screen, cell-based, thallium flux, high-throughput. AID 2642, 2010. CHO-K1 KCNQ1, FluxOR thallium flux fluorescence; active compounds read high. B-score at 10 µM. actives 1.3% (n = 310,000);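 active = compounds whose thallium flux B-score, printed positive for inhibition, exceeds three library SD while starting fluorescence stays within three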;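 also: channel opened by potassium depolarization with thallium stimulus after 20 min compound exposure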
# Kir21 block: inhibitors of mouse Kir2.1 inward-rectifier potassium channel; B-score at 10 µM; AID 1672, 2009; HEK293-Kir2.1, FluxOR thallium flux fluorescence; active compounds read low; Inward rectifier potassium channel 2 (Mus musculus), P35561; actives 0.85% (n = 310,000);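 active = fluorescence ratio B-score at or below minus 3 SD of library scores, with starting-brightness B-score within 2 SD, cut at about -4.2 in these data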;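 also: channel flux triggered by added potassium and thallium sulfate stimulus; B-score of peak minus minimum fluorescence over baseline after thallium stimulus; more negative B-score means stronger Kir2.1 block with less thallium influx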
# hERG rescue: hERG rescue from dofetilide block, primary screen, cell-based, CHO-hERG, FluxOR thallium flux, dofetilide IC70 | activation (rescue from dofetilide block), less the hit threshold, % at 10 µM | dofetilide IC70 present | Voltage-gated inwardly rectifying potassium channel KCNH2 (Homo sapiens), Q12809 | actives 0.51% (n = 310,000);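 active = activation above the mean of controls blocked by dofetilide plus 5 SD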;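 also: thallium influx through hERG after potassium depolarization seen as dye fluorescence rise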
# hERG inh: hERG channel inhibition, counter-screen for Kir2.1 inhibitor project, cell-based, thallium flux | shares compounds with Kir21 block | hERG-expressing cells | inhibition, % at 10 µM | actives 20% (n = 320) | AID 2236, 2010;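 also: host cells are CHO cells stably expressing hERG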
# KCNK9 inh-2: KCNK9 channel inhibition, selectivity assay for Kir2.1 inhibitor project, cell-based; AID 2329, 2010; actives 5% (n = 320); KCNK9-expressing cells, ion flux inhibition; shares compounds with Kir21 block; inhibition, % at 10 µM
# Kir2-1 patch inh: mouse Kir2.1 channel blockers, Kir2.1 inhibitor project, cell-based, secondary, automated electrophysiology. inhibition, % at 25 µM. Kir2.1 cells, automated patch-clamp current inhibition. actives 71% (n = 320). shares compounds with Kir21 block
# An asterisk follows results filed as active; i = inactive; x = not tested or not shown. Rows were chosen to be rich in hits. Some 3.8% of all compounds tested hit in one or more screens of this group. Unless noted, no rule for the calls is given here.
SMILES,KCNK9 inh-1,KCNK3 block,KCNQ1 act,KCNQ1 inh,Kir21 block,hERG rescue,hERG inh,KCNK9 inh-2,Kir2-1 patch inh
COC(=O)c1ccc(NC(=O)CN2C(=O)CC(C)S(=O)(=O)c3ccccc32)cc1 (centres undefined),i,i,i,i,-3.41,-9.2,x,x,x
Cc1ccc(NC2=C(NC(=O)c3ccccc3)C(=O)c3ccccc3C2=O)cc1Cl,i,i,i,i,-0.27,4.3,x,x,x
CCOc1ccc(S(=O)(=O)n2cnc3cc(C)c(C)cc32)cc1,i,i,i,i,-0.27,-6.0,x,x,x
CC(=O)[C@@]1(O)CC[C@H]2[C@@H]3CCC4=CC(=O)CC[C@]4(C)[C@H]3CC[C@@]21C,i,i,i,i,0.46,-3.3,x,x,x
COc1cc(NS(=O)(=O)c2ccc(OC)c(C)c2C)c(OC)cc1Cl,i,i,i,i,-1.92,-4.6,x,x,x
C=CCc1ccccc1OCCNCc1ccccc1,i,i,i,i,-8.86*,-11.3,i,i,75.3%*
O=[N+]([O-])c1cc(C(F)(F)F)ccc1Sc1nccn1Cc1ccccc1,i,i,i,i,-8.54*,-9.7,i,i,7.0%*
CCNC(=S)N1CCN(Cc2ccc3c(c2)OCO3)CC1,i,i,i,i,1.71,-6.4,x,x,x
Cc1nnnn1/C(=C\c1ccccc1)C(=O)OCC(=O)Nc1cccc(S(=O)(=O)N(C)C)c1,x,i,x,x,x,x,x,x,x
Cc1nc(N2CCC(C)CC2)c2c(C)c(C(=O)Nc3ccc(C(F)(F)F)cc3)sc2n1,i,i,i,10*,1.96,0.5,x,x,x
S=C(NCc1ccc2[nH]c3c(c2c1)CCCC3)Nc1ccccc1,i,i,i,i,0,-7.9,x,x,x
Cn1c(CNc2nc3ccccc3n2C)nc2ccccc21,i,i,i,i,-0.33,-14.3,x,x,x
CN1CCC(N(C)C(=O)c2cc(=O)c3ccccc3o2)CC1,i,i,i,i,-0.06,-7.7,i,i,i
c1ccc(CNc2ncnc3sccc23)cc1,i,i,i,i,0.53,-15.3,x,x,x
CCc1ccc(Nc2n[n+](-c3ccccc3)c(/C=C/c3ccccc3)s2)cc1,i,x,i,12*,-7.65*,-35.2,68.0%*,i,i
O=C(O)CSCC(=O)N(Cc1ccccc1)c1nc(-c2ccccc2)c(-c2ccccc2)s1,i,i,i,8*,1.64,-13.2,x,x,x
Cc1cccc([C@H]2[C@@H]3C=CCC[C@@H]3C(=O)N2Cc2ccccc2)c1,x,i,x,x,x,x,x,x,x
CC(=O)N(CC(C)(C)CC=C(C)C)c1ccccc1,i,x,i,i,-5.86*,-14.2,i,i,9.4%*
CC(=O)Nc1cccc(NC(=O)CSc2nccn2Cc2ccccc2)c1,i,i,i,i,-0.07,-12.1,x,x,x
Cc1ccc(S(=O)(=O)NC(C)c2ccccc2)cc1[N+](=O)[O-] (centres undefined),i,i,i,i,-7.99*,-2.8,i,i,29.9%*
CCOc1cc(/C=N/O)ccc1OS(=O)(=O)c1ccc(C)cc1,i,i,i,i,-7.52*,-5.4,i,i,6.7%*
COc1cc(NS(=O)(=O)c2ccc(Nc3nc(-c4ccccc4)cs3)cc2)nc(OC)n1,i,i,i,i,3.56,-4.3,i,i,i
COc1cccc(NC(=O)COC(=O)/C=C/c2c(C)nn(-c3ccccc3)c2C)c1,x,i,x,x,x,x,x,x,x
C#CC(CO)N(CCN(Cc1ccccc1)C(C#C)CO)Cc1ccccc1 (centres undefined),i,i,i,i,-11.2*,-4.5,i,i,3.9%*
Cc1cc(C)c(S(=O)(=O)N2CCN(c3ccc([N+](=O)[O-])c(NCc4ccco4)c3)CC2)c(C)c1,i,i,i,i,-1.4,4.7*,x,x,x
SMILES,KCNK9 inh-1,KCNK3 block,KCNQ1 act,KCNQ1 inh,Kir21 block,hERG rescue,hERG inh,KCNK9 inh-2,Kir2-1 patch inh
O=C1CCC(C(=O)N2CCCC(C(=O)c3ccc4ccccc4c3)C2)=NN1 (centres undefined),i,i,i,i,1.75,-4.5,x,x,x
N#C/C(=C(\O)c1cc(Cl)sc1Cl)c1nc2ccccc2[nH]1,i,i,i,i,0.32,-7.8,x,x,x
CCn1c(CSc2nc3ccccc3s2)nnc1SCC(=O)OC(C)(C)C,i,i,i,i,-8.65*,-14.5,i,i,30.9%*
Cc1cccnc1NC(=O)CNC(=O)COc1ccccc1,i,i,i,i,0.13,-10.6,x,x,x
Cc1ccc(O)c(CNCCNCc2cc(C)ccc2O)c1,i,i,i,i,-6.13*,-3.5,i,i,51.1%*
Cc1c(NC(=O)COC(=O)c2ccc(Br)o2)c(=O)n(-c2ccccc2)n1C,i,i,i,i,1.76,-8.8,i,i,i
COc1ccc(OC)c(NC(=O)CCC(=O)Nc2nnc(C(C)C)s2)c1,i,i,i,i,-1.72,-4.7,x,x,x
Cc1ccc(CSc2nnc(CCNC(=O)OC(C)(C)C)o2)cc1,i,i,i,i,-10.9*,-7.0,i,i,59.7%*
